According to the array DNA melting data of Ke et al. (doi:10.1101/2024.01.08.574731):

Key:
[1] = melting temperature; fluorescence melt of hairpins on a sequencing array, two-state fit, raised by 9.35 °C to match UV melts; conditions: sodium 0.088 M
In short: (§1)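 Two-state fits, bootstrapped, provided melting temperature and folding enthalpy from Cy3 fluorescence normalised to pre-quench Cy3 and to control constructs. Library hairpins with annealed Cy3 and quencher oligos were imaged on a sequenced MiSeq flow cell in 50 mM Na-HEPES pH 8.0, 25 mM NaCl, at 2.5 °C intervals up to 60 °C. Four replicates were combined with inverse-variance weighting. A 9.35 °C upward shift was applied to fitted temperatures to match UV melts.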

[2] = folding enthalpy; higher = less favourable; fluorescence melt of hairpins on a sequencing array, two-state fit; conditions: sodium 0.088 M
In short: as §1

Sequence | Tm [1] [°C] | folding enthalpy [2] [kcal/mol]
GCCTTTGGAAACGAAGGC (((((.(....).))))) | 51.6 | -35.4
GTCATCGGAAACAATGAC (((((.(....).))))) | 36.1 | -28
GATCACGAGCGTGATC ((((((....)))))) | 59.1 | -39.5
GCGTACGAAAGTAATCGC ((((((....)))..))) | 44.1 | -23.6
GTGTTAGGAAACTAACAC (((((((....))))))) | 57.8 | -42.1
GATCGTGTATACGATC ((((((....)))))) | 62.1 | -46
CGCGGAATTCTCCGCG ((((((....)))))) | 69.3 | -32
GTCGTACGAAAGTAGAC (((.(((....)))))) | 52 | -32.4
GGTTCCGAAAGGACGACC ((((((....)))..))) | 37.4 | -15.8
GATCAAGGGATTGATC ((((((....)))))) | 44.8 | -26.9
GATCTGGGACCAGATC ((((((....)))))) | 54.7 | -43.4
GCATAGCGAAAGCTGCGC ((..(((....)))..)) | 61.3 | -21
GTTCACCGAAAGGTCAAC (((.(((....))).))) | 33 | -18.4
GACATAGGAAACTACGTC (((.(((....))).))) | 30 | -15.1
GCTGCAGGAAACTGCAAC (.(((((....))))).) | 40.9 | -13.5
GTGTGTGGAAACATGCAC (((..((....))..))) | 43.3 | -27.4
GTCGCGGGAAACTGCGAC (((((.(....).))))) | 65.3 | -41.2
GCGTTCCGAAAGGACGC (((.(((....)))))) | 63.3 | -41.9
GAAGGTGGAAACACTTTC (((.(((....))).))) | 38 | -24.9
GATCGAAGGTTCGATC ((((((....)))))) | 52.1 | -31.2
GTTGCGGGAAACCGTGAC ((..(((....)))..)) | 45.2 | -20.2
GTGGTTCGAAAGAAGCAC (((.(((....))).))) | 60.1 | -41.7
GTGGTGCGAAAGCACAC (((.(((....)))))) | 53.8 | -11.5

Sequence | Tm [1] [°C] | folding enthalpy [2] [kcal/mol]
GCATTTCCGAAAGGATGC (((..(((....)))))) | 38.4 | -21.6
GCTGTCGAAAGACTAAGC ((((((....)))..))) | 46.2 | -20
GTGAGGCCGAAAGGCCAC (((..(((....)))))) | 50.3 | -11.7
CGCACGGAAACGTTTGCG ((((((....)))..))) | 44.1 | -29.5
GCATAGCGAAAGCGATGC ((((.((....)).)))) | 66.1 | -30.9
GTTTGCGAAAGCAAGAAC ((((((....)))..))) | 36.7 | -10
GGGCTGGGAAACTAGCCC (((((.(....).))))) | 58.1 | -45.3
GCAATGCGAAAGCACCGC ((..(((....)))..)) | 33 | -9.88
GATCCTTTACAGGATC ((((((....)))))) | 51.1 | -51.6
GTGCGCCGAAAGGCACAC (((.(((....))).))) | 63.7 | -29
GTCATCGAAAGATATGAC ((((((....)))..))) | 34.6 | -20
GCGATACGAAAGTACGC (((.(((....)))))) | 55.4 | -29.6
GATCTTAATAAAGATC ((((((....)))))) | 40.9 | -28.5
GATCTACCGGTAGATC ((((((....)))))) | 53.2 | -43.4
GGGGTTGGAAACGACCCC (((((.(....).))))) | 57.8 | -49.1
CGAAACGGAAACGTTCG (((.(((....)))))) | 45 | -25.9
GGCGGGGGAAACCCTGCC (((.(((....))).))) | 65.2 | -27
GCCCAGCGAAAGCCCGGC (((..((....))..))) | 47.1 | -15.6
GCATGAGGAAACTCGTGC (((.(((....))).))) | 52.9 | -47.4
CAGAAGAAATTCTG (((((....))))) | 33.8 | -12.7
GCACAGCGAAAGCCGAGC ((.(.((....)).).)) | 39.3 | -12.6
GGCGTATCGAAAGATGCC (((..(((....)))))) | 47.9 | -22.5
GTATTTGGAAACAAATGC (.(((((....))))).) | 39.9 | -28.4

Sequence | Tm [1] [°C] | folding enthalpy [2] [kcal/mol]
GGTCCTCGAAAGAGTACC (((.(((....))).))) | 43.4 | -31.1
GATCGGGTCACCGATC ((((((....)))))) | 67.4 | -36.4
GCCGCCGAAAGGCGAGGC ((((((....)))..))) | 60.6 | -14.4
GTGGTTGGAAACAGCCAC ((((.((....)).)))) | 52.4 | -44.1
GAACGGGGAAACCTGTTC ((((.((....)).)))) | 49 | -32.4
TGGTAGAAATACCA (((((....))))) | 36.8 | -12.8
GGAGGCGAAAGCCCATCC ((((((....)))..))) | 31.3 | -9.1
GCGAGGCGAAAGCCATGC ((..(((....)))..)) | 58.1 | -17.6
GCGAGGAGTCGC ((((....)))) | 52.8 | -13.4
GTCTCAGAAATGAGAC ((((((....)))))) | 53.8 | -41.8
GCTGGCTCGAAAGAGAGC (((..(((....)))))) | 36.9 | -11.1
GCGTTTCGAAAGAACCGC (((.(((....))).))) | 52.4 | -39.8
CGTTCTCGGAAACGAACG (((..(((....)))))) | 35.8 | -19.2
GATCACTCTCGTGATC ((((((....)))))) | 55.7 | -41.8
GACATTGAAAAATGTC ((((((....)))))) | 50.3 | -31.1
GGGTTCGAAAGAATGCCC ((((((....)))..))) | 35.3 | -21.1
GGTGTCGAAAGACCCACC ((((((....)))..))) | 45.1 | -12.1
GCCGACGAAAGTCCGGC ((((((....))).))) | 61.2 | -31.1
GGGGATGGAAACGTCCTC (.(((.(....).))).) | 36.1 | -27
GATCTCTGCGAGATC ((((((...)))))) | 52.8 | -19.3
GTAGTAGGAAACTATTAC (((.(((....))).))) | 29.9 | -17.7
GAAAACGAAAGTTTTTTC ((((((....)))..))) | 38.9 | -20.7
GATCGGGTGCCGATC ((((((...)))))) | 55.2 | -49.1

Sequence | Tm [1] [°C] | folding enthalpy [2] [kcal/mol]
GCTATAACGAAAGTTAGC (((..(((....)))))) | 37.5 | -19.8
GGGCTGCGAAAGCACCCC (((.(((....))).))) | 57.3 | -18.2
GATCACTCACGTGATC ((((((....)))))) | 55.8 | -41.5
GAAGCTGGAAACAGCCTC ((.((((....)))).)) | 32.6 | -13.8
GCTTTGGGAAACTAAAGC (((((.(....).))))) | 44.3 | -27.4
GATCAATTTTTTGATC ((((((....)))))) | 47.3 | -35.1
GTCGGAGGAAACCCCGAC (((((.(....).))))) | 53.8 | -33.3
GCTGAGCGAAAGCCCCGC ((.(.((....)).).)) | 35.8 | -12
GGATCCGAAAGGAAATCC ((((((....)))..))) | 38.2 | -25.9
GATCCTCAGAAGGATC ((((((....)))))) | 51 | -35.3
GCCATCGGAAACGACGGC (((.(((....))).))) | 52.1 | -35.5
GTGATGGGAAACCATCAC (((((((....))))))) | 64.6 | -43.8
GTGATCGAAAGATGCCAC ((((((....)))..))) | 24.4 | -11.5
GGGCTTCGAAAGAACCC (((.(((....)))))) | 48.6 | -28.9
GGCAACGAAAGTTCCGCC ((((((....)))..))) | 48.4 | -21.4
GGCTTACGAAAGTAGCC (((.(((....)))))) | 55.5 | -34.1
GTGTTCGAAAGAAGCAC ((((((....))).))) | 37.4 | -21.8
GTTTCGGGAAACTGAAAC (((((.(....).))))) | 46.9 | -27.5
GTGGGCGAAAGCCCGCAC ((((((....)))..))) | 58.6 | -10.2
GTCAAACCGAAAGGTGAC (((..(((....)))))) | 45.4 | -21.3
GTCTGTACGAAAGTAGAC (((..(((....)))))) | 36.4 | -24.2
GGTCGTCGAAAGACAACC (((.(((....))).))) | 48.9 | -26.1
GACGCTGGAAACAGCACC (..((((....))))..) | 30 | -11.1
